Laboratory results: ChEMBL document CHEMBL2396584, “Semisynthesis, cytotoxicity, antiviral activity, and drug interaction liability of 7-O-methylated analogues of flavonolignans from milk thistle” (Bioorg Med Chem, 2013)
The source made the active and inactive calls. The calls are words filed in the database; no cut-off is given here.

Columns and labels:
[1] = Cytotoxicity against human Huh7.5.1 cells after 72 hrs; type: functional, cell-based; conditions: Huh-7, 72 h
Procedure, shortened: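 Huh7.5.1 hepatoma cells were seeded at 10,000 per well and incubated overnight. They were then exposed to nine concentrations from 0 to 62.5 μM. Viability was read after 72 h with an ATPlite assay. Each point was run in three replicates, and IC50 was derived by linear regression.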

Hepatitis C virus [2] = assay: Antiviral activity against HCV JFH-1 infected in human Huh7.5.1 cells assessed as viral core protein expression at 1.6 to 16.1 uM after 72 hrs by Western blot analysis; type: functional, organism-based; conditions: Hepacivirus hominis, Huh-7
Hepatitis C virus [3] = assay: Antiviral activity against HCV JFH-1 infected in human Huh7.5.1 cells assessed as viral core protein expression at 12.4 to 124.2 uM after 72 hrs by Western blot analysis; type: functional, organism-based; conditions: Hepacivirus hominis, Huh-7
Hepatitis C virus [4] = assay: Antiviral activity against HCV JFH-1 infected in human Huh7.5.1 cells assessed as viral core protein expression at 0.8 to 8 uM after 72 hrs by Western blot analysis; type: functional, organism-based; conditions: Hepacivirus hominis, Huh-7
[5] = Inhibition of UGT in human liver microsomes using 4-methylumbelliferone as substrate after 10 mins by fluorescence analysis; type: ADME, Microsome
Procedure, shortened: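 Pooled human liver microsomes (0.4 mg/mL) were incubated with 4-MU (100 μM), compound at 10 or 100 μM, 0.05% BSA, and 0.1 M Tris–HCl pH 7.5 with 5 mM MgCl2. The reaction was started with UDPGA (4 mM), and 4-MU depletion was followed by fluorescence over 10 min. Vehicle was 0.2% MeOH and diclofenac (400 μM) was the positive control. Data are means ± SD of triplicate incubations.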

Hepatitis C virus [6] = assay: Antiviral activity against HCV JFH-1 infected in human Huh7.5.1 cells assessed as viral core protein expression at 6.2 to 62.1 uM after 72 hrs by Western blot analysis; type: functional, organism-based; conditions: Hepacivirus hominis, Huh-7
Hepatitis C virus [7] = assay: Antiviral activity against HCV JFH-1 infected in human Huh7.5.1 cells assessed as viral core protein expression at 6 to 60.3 uM after 72 hrs by Western blot analysis; type: functional, organism-based; conditions: Hepacivirus hominis, Huh-7
Cytochrome P450 2C9 = Cytochrome P450 2C9 (Homo sapiens, UniProt P11712); assay: Inhibition of CYP2C9 in human liver microsomes using (S)-warfarin as substrate after 30 mins; type: ADME, Microsome; conditions: 0.5 h
Cytochrome P450 2C9, sequence (P11712 whole entry): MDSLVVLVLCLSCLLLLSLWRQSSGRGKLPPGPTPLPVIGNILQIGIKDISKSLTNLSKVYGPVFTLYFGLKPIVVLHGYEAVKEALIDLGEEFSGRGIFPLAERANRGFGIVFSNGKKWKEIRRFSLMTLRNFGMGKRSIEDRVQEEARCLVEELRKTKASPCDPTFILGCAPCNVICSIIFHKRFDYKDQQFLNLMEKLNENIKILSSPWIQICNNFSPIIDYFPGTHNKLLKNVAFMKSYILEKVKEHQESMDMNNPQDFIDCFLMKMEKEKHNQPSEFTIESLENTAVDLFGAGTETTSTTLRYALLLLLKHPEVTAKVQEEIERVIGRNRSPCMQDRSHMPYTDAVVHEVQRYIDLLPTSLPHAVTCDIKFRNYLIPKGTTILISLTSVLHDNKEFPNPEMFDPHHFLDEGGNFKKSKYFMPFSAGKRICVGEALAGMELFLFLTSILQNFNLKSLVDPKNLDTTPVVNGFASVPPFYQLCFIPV

Row | SMILES | IC50 [1] | inhibition (INH) [5] | other results
1 | Oc1ccc(/C=C/c2cc(O)cc(O)c2)cc1 [RESVERATROL] | 10.6 µM | – | –
2 | COc1cc(O)c2c(c1)O[C@H](c1ccc3c(c1)O[C@@H](CO)[C@H](c1ccc(O)c(OC)c1)O3)[C@@H](O)C2=O | 18 µM | – | Activity (Hepatitis C virus [2]): Active
3 | COc1cc([C@@H]2Oc3ccc([C@H]4Oc5cc(O)cc(O)c5C(=O)[C@@H]4O)cc3O[C@H]2CO)ccc1O [ISOSILYBIN B] | 27 µM | – | Activity (Hepatitis C virus [2]): Active
4 | COc1cc([C@@H]2Oc3c(O)ccc([C@H]4Oc5cc(O)cc(O)c5C(=O)[C@@H]4O)c3[C@H]2CO)ccc1O [ISOSILYCHRISTIN] | > 130 µM | – | Activity (Hepatitis C virus [3]): inactive
5 | COc1cc(O)c2c(c1)O[C@H](c1ccc3c(c1)O[C@H](CO)[C@@H](c1ccc(O)c(OC)c1)O3)[C@@H](O)C2=O | 13.2 µM | – | Activity (Hepatitis C virus [4]): Active
6 | COc1cc([C@@H]2Oc3cc([C@H]4Oc5cc(O)cc(O)c5C(=O)[C@@H]4O)ccc3O[C@H]2CO)ccc1O [SILYBIN B] | 68.7 µM | Active | Activity (Hepatitis C virus [6]): Active
7 | COc1cc([C@@H]2[C@H]3CO[C@@]4(O)C(=O)[C@@H]2C=C([C@H]2Oc5cc(O)cc(O)c5C(=O)[C@@H]2O)[C@@H]34)ccc1O [SILIDIANIN] | > 130 µM | Active | Activity (Hepatitis C virus [3]): inactive
8 | O=C(O)Cc1ccccc1Nc1c(Cl)cccc1Cl [DICLOFENAC] | – | 56% | –
9 | COc1cc(O)c2c(c1)O[C@H](c1cc(O)c3c(c1)[C@@H](CO)[C@H](c1ccc(O)c(OC)c1)O3)[C@@H](O)C2=O | 66.4 µM | – | Activity (Hepatitis C virus [7]): Active
10 | COc1cc(O)c2c(c1)O[C@H](c1ccc3c(c1)O[C@@H](c1ccc(O)c(OC)c1)[C@H](CO)O3)[C@@H](O)C2=O | 12.7 µM | Active | Activity (Hepatitis C virus [4]): Active
11 | COc1cc(O)c2c(c1)O[C@H](c1ccc3c(c1)O[C@H](c1ccc(O)c(OC)c1)[C@@H](CO)O3)[C@@H](O)C2=O | 9.5 µM | Active | Activity (Hepatitis C virus [4]): Active
12 | COc1cc([C@H]2Oc3ccc([C@H]4Oc5cc(O)cc(O)c5C(=O)[C@@H]4O)cc3O[C@@H]2CO)ccc1O [ISOSILYBIN A] | 80 µM | – | inhibition (INH) (Cytochrome P450 2C9): Not Active; Activity (Hepatitis C virus [6]): Active
13 | COc1cc(O)c2c(c1)O[C@H](C1=C[C@H]3C(=O)[C@]4(O)OC[C@H]([C@H]3c3ccc(O)c(OC)c3)[C@H]14)[C@@H](O)C2=O | 9.4 µM | Active | Activity (Hepatitis C virus [4]): Active
14 | COc1cc(O)c2c(c1)O[C@H](c1ccc(O)c3c1[C@@H](CO)[C@H](c1ccc(O)c(OC)c1)O3)[C@@H](O)C2=O | 27.6 µM | – | Activity (Hepatitis C virus [3]): Active
15 | COc1cc(C2Oc3c(O)cc([C@H]4Oc5cc(O)cc(O)c5C(=O)[C@@H]4O)cc3C2CO)ccc1O (some centres not stated) [SILICRISTIN] | > 130 µM | – | Activity (Hepatitis C virus [3]): inactive
16 | COc1cc([C@H]2Oc3cc([C@H]4Oc5cc(O)cc(O)c5C(=O)[C@@H]4O)ccc3O[C@@H]2CO)ccc1O [SILYBIN A] | 80 µM | Active | Activity (Hepatitis C virus [6]): Active
